Apaf1 inhib = inhibitors of human Apaf-1 apoptosome, primary screen, biochemical, DEVD-Rh110 fluorescence, uHTS. inhibition, % at 20 µM. Apoptotic protease-activating factor 1 (Homo sapiens), O14727. reconstituted apoptosome caspase-3 activity. 0.71% of 330,000 active; active = inhibition of at least 40% at 20 µM;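 note: plate controls were DMSO wells for no effect and DEVD-CHO caspase inhibitor wells for full effect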
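Material: cell-free apoptosome with Apaf-1, procaspase-3 and caspase-9; Buffer or medium: Hepes pH 7.5 with detergent and BSA; Reagent: cytochrome c trigger plus (Z-DEVD)2-Rh110 caspase-3 substrate; Times: compound with Apaf-1, dATP, procaspase-3 30 min, then 50 min reaction, room temperature; Technique: Rh110 fluorescence intensity.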
SENP8 block-1 = SENP8 protease inhibitors, primary screen, biochemical, luminescence | inhibition, % at 10 µM | Sentrin-specific protease 8 (Homo sapiens), Q96LD8 | purified SENP8, Z-RLRGG-aminoluciferin cleavage | 1.2% of 330,000 active; in the data active = inhibition above about 50%
Target sequence (Q96LD8 whole entry, looked up): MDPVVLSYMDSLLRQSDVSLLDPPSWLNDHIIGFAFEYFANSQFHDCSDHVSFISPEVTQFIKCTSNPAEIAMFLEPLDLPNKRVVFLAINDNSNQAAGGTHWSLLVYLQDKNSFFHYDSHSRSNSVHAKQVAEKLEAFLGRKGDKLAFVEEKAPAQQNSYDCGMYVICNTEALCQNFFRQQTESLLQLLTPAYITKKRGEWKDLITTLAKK
SENP6 inh = SENP6 protease inhibitors, primary screen, biochemical, luminescence, uHTS; inhibition, % at 10 µM; Sentrin-specific protease 6 (Homo sapiens), Q9GZR1; Recombinant SENP6 catalytic domain, aminoluciferin luminescence; 1.8% of 330,000 active; AID 2599, 2010;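 active = inhibition above about 50% at the single tested dose, limit read from the data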;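 note: plate controls were DMSO wells with enzyme for no effect and DMSO wells lacking enzyme for full effect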
SENP7 inh = SENP7 protease inhibitors, primary screen, biochemical, luminescence, uHTS; Sentrin-specific protease 7 (Homo sapiens), Q9BQF6; inhibition, % at 5 µM; AID 434973, 2010; 1.5% of 330,000 active; recombinant SENP7, Z-RLRGG-aminoluciferin luminescence, 40 min;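 active = inhibition above about 50% at the single test dose, limit read from the data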;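 note: plate controls were DMSO with enzyme for no effect and no enzyme buffer wells for full effect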
Target sequence (Q9BQF6 706-1050 limits assumed): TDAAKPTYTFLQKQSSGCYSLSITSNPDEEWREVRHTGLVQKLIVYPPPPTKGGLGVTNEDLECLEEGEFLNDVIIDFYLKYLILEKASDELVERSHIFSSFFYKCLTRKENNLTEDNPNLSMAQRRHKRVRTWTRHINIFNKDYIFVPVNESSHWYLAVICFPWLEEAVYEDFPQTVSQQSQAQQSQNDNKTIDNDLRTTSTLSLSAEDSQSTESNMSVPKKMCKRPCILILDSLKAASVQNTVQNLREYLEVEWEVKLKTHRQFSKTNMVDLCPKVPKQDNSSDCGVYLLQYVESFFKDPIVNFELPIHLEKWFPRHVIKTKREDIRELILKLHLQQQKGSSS
UBC13 polyUb = UBC13 polyubiquitin chain formation inhibitors, primary screen, biochemical, TR-FRET, uHTS; 0.47% of 330,000 active; Ubiquitin-conjugating enzyme E2 N (Homo sapiens), P61088; inhibition, % at 20 µM; in the data active = inhibition above about 45%, passing the limit was not always enough
SENP8 block-2 = human SENP8 protease inhibitors, primary screen, biochemical, fluorescence, Nedd8 protein substrate, uHTS | AID 602440, 2012 | recombinant SENP8 | Sentrin-specific protease 8 (Homo sapiens), Q96LD8 | 0.64% of 360,000 active | inhibition, % at 20 µM; in the data active = inhibition mostly above about 40%, no sharp cut-off; inactive = mostly below about 27%
Casp3 UBC13 ctr = CASP3 inhibitor validation, counterassay for project on UBE2N polyubiquitination blockers, biochemical, one dose | shares compounds with UBC13 polyUb | Recombinant caspase-3, Caspase-Glo 3/7 luminescence, 60 min | inhibition, % at 20 µM | 4% of 1,400 active;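 active = mean inhibition across replicates above about 26%, limit read from the data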;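 note: plate controls were DMSO with caspase-3 for no effect and DMSO wells lacking enzyme for full effect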
UBC13 conf = UBC13 polyubiquitination inhibitors, single-point retest, confirmation, biochemical, TR-FRET, single concentration. shares compounds with UBC13 polyUb. 68% of 1,400 active. AID 488859, 2010. inhibition, % at 10 µM; in the data active = inhibition above about 45%
Active calls of the source: *; i = inactive; x = no result shown. Hits are enriched below; roughly 3.1% of the tested compounds scored in any of these assays.

SMILES	Apaf1 inhib	SENP8 block-1	SENP6 inh	SENP7 inh	UBC13 polyUb	SENP8 block-2	Casp3 UBC13 ctr	UBC13 conf
COc1ccc(-c2nnc(SCC(=O)N(C)C3CCS(=O)(=O)C3)n2CC(C)C)cc1 (stereo not drawn)	x	x	x	x	x	10	x	x
CC1(C(=O)Nc2ccc(Cl)c(Cl)c2)CCN1C(=O)Cc1cccc2ccccc12 (stereo not drawn)	x	x	x	x	x	8	x	x
COc1ccc(/C=N/NC(=O)Cc2csc(Nc3cccc(C(F)(F)F)c3)n2)c(OC)c1	16	-1	-4	1	78*	12	-2	69*
COc1ccc(C)cc1Nc1n[n+](-c2ccccc2)c(-c2ccc(OC)c(OC)c2OC)s1	18	-5	-3	-1	48*	24	-4	30
O=C(C[n+]1ccc(/C=C/c2ccccc2)cc1)c1ccc2c(c1)OCCO2	17	-7	-17	-10	53*	-81	-2	20
CCOC(=O)C1=C(COC(=O)c2cc(OC)c(OC)c(OC)c2)NC(=O)NC1C (stereo not drawn)	4	2	-14	-5	62*	9	1	84*
CN(C)CCOC(=O)c1ccc2[nH]c3c(c2c1)CSCC3	15	-6	-13	-6	62*	0	-2	53*
CC(=O)Oc1ccc2occ(C(=O)c3ccccc3)c2c1	0	32	32	31	-1	8	x	x
COc1ccc2cc3cc(C(=O)Nc4ccccc4N4CCN(C)CC4)oc3nc2c1	18	-5	-27	-4	68*	-35	-1	36
COc1ccc(NC(=O)c2sc(=O)n(Cc3ccc4ccccc4c3)c2C)cc1OC	x	x	x	x	x	6	x	x
O=C(Nc1ccccc1C(=O)N/N=C/c1ccccc1)c1ccco1	3	-11	-13	-9	-4	-52	x	x
CCCCN(CC)CCNC(=O)c1cc2c(=O)n(CC)c3ccccc3c2s1	6	3	-8	7	72*	-296	-3	91*
Cc1cccc(C)c1-n1nnnc1C1c2ccccc2C(=O)N1CCCn1ccnc1 (stereo not drawn)	x	x	x	x	x	15	x	x
COc1ccc(-c2c(-c3cc(OC)cc(OC)c3)n(C)c3ccc(Br)cc23)cc1	-1	1	-8	-6	48*	-485	2	42
O=C(O)c1cc(N2CCOCC2)nc2ccccc12	-3	-10	-5	14	5	-314	x	x
COCCNC(=O)c1c(N)n(-c2cccc(C)c2)c2nc3ccccc3nc12	37	10	13	9	-9	-404	x	x
COc1ccc2sc(N(CCCN(C)C)C(=O)c3ccc(S(=O)(=O)N(C)Cc4ccccc4)cc3)nc2c1	34	-6	-3	8	48*	14	-2	93*
CCOc1ccc2nc(N(CCCN(C)C)C(=O)c3ccc(S(=O)(=O)N4CCc5ccccc5C4)cc3)sc2c1	13	-6	-4	-10	84*	10	4	115*
N#CC(c1ccccc1)c1ccc([N+](=O)[O-])cc1 (stereo not drawn)	x	x	x	x	x	1	x	x
CN(C)c1ccc(-c2csc(C(C)(O)c3cccc(F)c3)n2)cc1 (stereo not drawn)	x	x	x	x	x	-11	x	x
CN(C)CCC(=O)C(Cc1ccccc1)c1ccccc1 (stereo not drawn)	-17	7	7	8	47*	9	4	40
COc1ccc(/C=C/C(=O)OCC(=O)NC2CCCCCC2)cc1	x	x	x	x	x	14	x	x
Oc1[nH]c2ccc(Br)cc2c1N=NC(=S)NCC1CCCO1 (stereo not drawn)	1	-9	-34	-1	79*	27	3	97*
O=C(CCCCCN1C(=O)c2ccccc2C1=O)Nc1ccc(S(=O)(=O)N2CCCCC2)cc1	-32	-3	6	-7	100*	12	6	112*
Nc1ccc2c(c1)C(=O)c1ccccc1-2	-2	-11	-6	-5	-102	10	x	x
SMILES	Apaf1 inhib	SENP8 block-1	SENP6 inh	SENP7 inh	UBC13 polyUb	SENP8 block-2	Casp3 UBC13 ctr	UBC13 conf
CCN1CCN(CCNC(=O)c2ccc3c(c2)N(Cc2ccc(F)cc2)C(=O)/C(=C/c2ccccc2)S3)CC1	37	-8	-13	2	65*	-54	2	92*
CN1CCN(C2CCN(Cc3ccc(O)c4ncccc34)CC2)CC1	-5	-11	-2	-9	60*	17	-1	70*
O=C1CCC2c3[nH]c4ccccc4c3CCN12 (stereo not drawn)	x	x	x	x	x	11	x	x
CC(=O)c1ccccc1OCC(O)CN1CCN(CCN2C(=O)c3cccc4cccc(c34)C2=O)CC1 (stereo not drawn)	-7	-3	3	-6	54*	-29	-2	60*
COc1cc2sc(-c3ccc(S(C)(=O)=O)cc3)c(C(=O)NCCCCO)c2cc1OC	-1	0	-7	3	46*	i	3	43
COc1ccc(-c2ccc(C(=O)Nc3ccc(OC)nc3)c3occc23)c(C)c1	x	x	x	x	x	-4	x	x
COc1ccc(OC)c(CN2C(=O)CN(S(C)(=O)=O)CC2(C)C(=O)NCc2ccccc2)c1 (stereo not drawn)	x	x	x	x	x	18	x	x
CCc1ccc(Nc2n[n+](-c3ccccc3)c(-c3c(Cl)cccc3Cl)s2)cc1	44*	-41	-47	-12	46*	26	-3	32
CC1=C(C(=O)N2CCCCCC2)CC(CC(=O)NCCN2CCOCC2)C(=O)N1CCC1=CCCCC1 (stereo not drawn)	x	x	x	x	x	8	x	x
O=c1cc(-c2ccc(O)cc2)oc2c1ccc1ccccc12	13	-12	-20	-12	14	i	x	x
COc1ccc(-c2c(C(=O)c3ccccc3)[nH]c(N)c2C(=O)NCc2ccccc2)cc1OC	x	x	x	x	x	7	x	x
CCOc1cccc2sc(N(CCCN(C)C)C(=O)c3ccc(S(=O)(=O)N(CC)Cc4ccccc4)cc3)nc12	67*	-4	-9	-4	51*	26	-4	93*
CC1(C)CC(=O)C2=C(C1)NC1=C(C(=O)c3ccccc31)C2c1ccc(Cl)cc1 (stereo not drawn)	10	-3	-5	-3	50*	8	-4	56*
CC1OC(CCc2cccc(Cl)c2)Cc2[nH][nH]c(=O)c21 (stereo not drawn)	x	x	x	x	x	15	x	x
Cc1nnc(SCC(=O)OC2CC(C)CCC2C(C)C)[nH]c1=O (stereo not drawn)	1	-3	-8	-2	5	6	x	x

Assay outcomes (PubChem)
